Experimental data as given in PubChem BioAssay.
Calls of active or inactive are those of the source.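 The calls were made as follows: active = calcium signal ratio cut to more than 3 SD under the fully stimulated control mean yet still positive, in both repeats and the primary screen; inactive = the rest.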

target: Short transient receptor potential channel 4 (Mus musculus) (UniProt Q9QUQ5); assay: inhibitors of mouse TRPC4 channel, confirmation, cell-based, second round, Fluo4, HEK293 TRPC4beta/mu-opioid, 1 µM (AID 2637); conditions: Fluo4 calcium flux, DAMGO, at 1 µM
Sequence (Q9QUQ5 whole entry, looked up): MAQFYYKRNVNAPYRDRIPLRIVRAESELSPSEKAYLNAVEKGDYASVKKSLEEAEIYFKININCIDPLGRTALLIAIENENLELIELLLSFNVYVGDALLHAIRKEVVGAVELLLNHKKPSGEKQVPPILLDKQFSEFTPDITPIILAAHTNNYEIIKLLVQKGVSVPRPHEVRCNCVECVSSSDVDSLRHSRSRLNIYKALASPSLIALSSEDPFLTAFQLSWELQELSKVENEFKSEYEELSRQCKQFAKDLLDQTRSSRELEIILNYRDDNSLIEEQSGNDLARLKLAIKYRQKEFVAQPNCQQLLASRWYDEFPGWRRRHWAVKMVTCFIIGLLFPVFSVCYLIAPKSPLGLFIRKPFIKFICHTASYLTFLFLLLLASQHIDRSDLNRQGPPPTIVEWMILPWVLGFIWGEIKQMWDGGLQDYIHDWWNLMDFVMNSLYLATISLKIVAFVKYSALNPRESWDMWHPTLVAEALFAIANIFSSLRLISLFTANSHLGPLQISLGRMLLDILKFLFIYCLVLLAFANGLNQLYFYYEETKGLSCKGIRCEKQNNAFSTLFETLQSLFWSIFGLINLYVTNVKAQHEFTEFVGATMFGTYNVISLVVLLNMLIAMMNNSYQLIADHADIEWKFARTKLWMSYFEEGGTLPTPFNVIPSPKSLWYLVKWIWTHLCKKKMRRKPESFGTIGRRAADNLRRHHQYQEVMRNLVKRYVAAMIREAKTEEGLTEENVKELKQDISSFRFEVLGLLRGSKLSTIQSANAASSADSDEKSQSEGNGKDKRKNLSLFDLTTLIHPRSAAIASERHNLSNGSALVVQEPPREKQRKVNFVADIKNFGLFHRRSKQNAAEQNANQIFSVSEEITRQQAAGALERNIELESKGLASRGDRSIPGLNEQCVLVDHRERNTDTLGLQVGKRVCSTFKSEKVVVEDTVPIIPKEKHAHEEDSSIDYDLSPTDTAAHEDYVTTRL
Procedure, shortened: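 test system = HEK293 stable line co-expressing TRPC4beta and mu-opioid receptor | schedule = dye loading 45 min room temperature, compound pre-incubation 110 s | controls = DAMGO ECmax control wells and wells without test compound | reagent = DAMGO, submaximal then ECmax | signal = kinetic Fluo4 Ca2+ fluorescence reading | replication = duplicates | compound = 1 µM single point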

outcome, inactive:
NC1=NC2(CCN(Cc3ccccc3)CC2)n2c(nc3ccccc32)N1
COc1ccc(CN2CCC(N(CCc3ccccc3)Cc3ccccc3)CC2)c(OC)c1
CCc1ccc(C(=O)c2cnc3ccc(OC)cc3c2N2CCN(CC)CC2)cc1
S=C(NCCc1cnc[nH]1)NC1CCCC1
O=C(NCc1ccccc1)C1=C[C@H](c2ccccc2)C[C@H](OCc2ccc(CO)cc2)O1
Cc1ccc(OCC(=O)N(C)CCc2ccccn2)cc1
CC(C)(C)C(=O)/C=c1\s/c(=C\c2ccc(-c3ccc([N+](=O)[O-])cc3)o2)c(=O)n1CC(=O)NC(N)=O
NC(=O)C1CCCN(CCc2ccccc2)C1 (stereo not drawn)
Cc1cc2nc3s/c(=C/c4ccc(-c5ccccc5C(=O)O)o4)c(=O)n3c2cc1C
COc1ccc(CNCc2cn(-c3cccc(F)c3)nc2-c2ccc(C)o2)cc1
CN(C)C(CNc1ccc(C(F)(F)F)cn1)c1ccccc1 (stereo not drawn)
CN(C)C(CNC(=O)c1cccc(S(=O)(=O)N(C)C)c1)c1ccccc1 (stereo not drawn)
CCCc1c(O)nc(SCCN(CC)CC)[nH]c1=O
CCC(=O)N1CCc2cc(Br)cc(S(=O)(=O)NCCCN(CC)Cc3ccccc3)c21
Cc1ccc(Cn2c(SCCN3CCCCC3)nc3c2c(=O)n(C)c(=O)n3C)cc1
O=C(O)C1C2C=CC(C2)C1C(=O)N1CCN(C/C=C/c2ccccc2)CC1 (stereo not drawn)
COc1ccc(C)c(NC(=O)NCCc2cnc[nH]2)c1
OCCC1CN(Cc2ccccc2-c2ccco2)CCN1Cc1ccccc1 (stereo not drawn)
